Results taken from ChEMBL document CHEMBL1144666, “Indoleamine 2,3-dioxygenase is the anticancer target for a novel series of potent naphthoquinone-based inhibitors” (J Med Chem, 2008).
pIC50, pKi: −log10 of the molar value. The source made the active and inactive calls. The rule behind the calls is not given here.

Assays:
[1] = target: T1, Indoleamine 2,3-dioxygenase 1 (Homo sapiens, UniProt P14902); assay: Inhibition of purified human recombinant IDO
B16-F10 [2] = assay: Antitumor activity in mouse B16-F10 cells isografted athymic NCr-nu/nu mouse at 25 mg/kg, ip qd for 5 days; assay type: functional, organism-based; set-up: dose 25 mg/kg
Method in brief: (§1)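 Mice given 1 × 10^5 B16-F10 melanoma cells s.c.; i.p. dosing at 25 mg/kg qd 5 days a week begins 7 days later and runs until the experiment ends. Tumors are measured by caliper twice weekly until control tumors reach ~5000 mm3. Data are mean tumor size ± SEM. Treated and untreated groups are compared at study end by two-tailed Mann–Whitney test.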

[3] = Cytotoxicity against human TREx cells expressing doxycyclin-inducible IDO assessed as cell viability by SRB assay; assay type: functional; details: read-out: LD50 (the source's name)
Method in brief: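 T-REx cells with inducible human IDO cDNA, seeded at 20000/well in DMEM + 10% FBS, induced 72 h with 20 ng/mL doxycycline, rinsed, then exposed to serial compound dilutions in phenol red-free DMEM + 10% FBS for 18 h, in triplicate.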

Mus musculus = assay: Antitumor activity in parous MMTV-Neu transgenic FVB mouse assessed as tumor volume at 25 mg/kg, ip qd for 5 days; assay type: functional, organism-based; set-up: dose 25 mg/kg
Method in brief: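 Autochthonous mammary tumors in parous FVB MMTV-Neu mice expressing wild-type rat HER2/Neu. Agent given at 25 mg/kg for 5 consecutive days in the first week; paclitaxel cohorts received 13.3 mg/kg i.v. qd 3×/week over the 2-week treatment period. Read-out is fold change in volume of individual tumors, with mean ± SEM per group.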

B16-F10 [4] = assay: Antitumor activity in mouse B16-F10 cells isografted C57BL/6 mouse at 25 mg/kg, ip qd for 5 days; assay type: functional, organism-based; set-up: dose 25 mg/kg; method in brief: as §1
B16-F10 [5] = assay: Antitumor activity in mouse B16-F10 cells isografted IDO knockout C57BL/6 mouse at 25 mg/kg, ip qd for 5 days; assay type: functional, organism-based; set-up: dose 25 mg/kg; method in brief: as §1
[6] = target: T1, Indoleamine 2,3-dioxygenase 1; assay: Inhibition of purified human recombinant IDO expressed in TREx cells
Method in brief: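 T-REx cells carrying doxycycline-inducible human IDO cDNA are seeded at 20000/well and induced 72 h with doxycycline. They are rinsed, then exposed in triplicate to serial dilutions in phenol red-free DMEM + 10% FBS for 18 h and TCA-fixed. Supernatant kynurenine is read with p-DMAB at 490 nm, corrected for SRB viability. IC50 is taken from a sigmoidal curve.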
Target sequence in this assay (P14902 whole entry): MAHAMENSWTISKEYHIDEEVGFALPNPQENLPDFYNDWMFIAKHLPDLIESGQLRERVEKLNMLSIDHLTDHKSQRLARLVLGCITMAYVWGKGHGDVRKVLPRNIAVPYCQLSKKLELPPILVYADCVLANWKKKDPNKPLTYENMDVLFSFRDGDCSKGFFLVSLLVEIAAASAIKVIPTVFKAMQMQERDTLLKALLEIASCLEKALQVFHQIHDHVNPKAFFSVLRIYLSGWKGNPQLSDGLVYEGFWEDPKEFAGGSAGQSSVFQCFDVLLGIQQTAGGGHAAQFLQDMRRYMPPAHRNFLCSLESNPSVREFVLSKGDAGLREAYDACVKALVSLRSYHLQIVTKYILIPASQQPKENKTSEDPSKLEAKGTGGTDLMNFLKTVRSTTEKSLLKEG

Row | SMILES | pIC50 [1] | other results
1 | COC1C2=C(OC(C)(C)C1O)C(=O)c1ccccc1C2=O (cis isomer) | 6.01 | –
2 | COc1ccc2c(c1)C(=O)C1=C(C=CC(C)(C)O1)C2=O | 6.03 | –
3 | CCCCN[C@H]1C2=C(OC(C)(C)[C@H]1O)C(=O)c1ccccc1C2=O | 6.89 | –
4 | CC1=CC(=O)c2ccccc2C1=O [MENADIONE] | 6.00 | Activity (B16-F10 [2]): inactive; CC50 [3]: 126000 nM; Activity (Mus musculus): Active; Activity (B16-F10 [4]): Active; Activity (B16-F10 [5]): inactive
5 | CC1(C)OC2=C(C(=O)c3ccccc3C2=O)C(OCc2ccccc2)C1O (stereo not given) | 5.96 | –
6 | CC1(C)C=CC2=C(O1)C(=O)c1cc(O)ccc1C2=O | 5.69 | –
7 | CC1(C)OC2=C(C(=O)c3ccccc3C2=O)[C@@H]2O[C@@H]21 | 5.31 | –
8 | CCc1c(C)cc2c(c1O)C(=O)C1=C(C2=O)C(C)(C)C(=O)C(C)(C(=O)OC)O1 (stereo not given) | – | pKi [1]: 6.92
9 | COc1ccc2c(c1)C(=O)C1=C(OC(C)(C)C=C1)C2=O | 5.52 | –
10 | O=C1C=CC(=O)c2c(O)cccc21 [JUGLONE] | 6.00 | –
11 | CCCCNC1C2=C(OC(C)(C)C1O)C(=O)c1ccccc1C2=O (trans isomer) | 7.09 | pIC50 [6]: 4.06
12 | COc1cccc2c1C(=O)C1=C(OC(C)(C)C=C1)C2=O | 5.67 | –
13 | CC1(C)OC2=C(C(=O)c3ccccc3C2=O)C(SCc2ccccc2)C1O (cis isomer) | 5.46 | –
14 | Cc1c(SC[C@H](NC(=O)CC[C@H](N)C(=O)O)C(=O)NCC(=O)O)c(O)c2ccccc2c1O | 6.47 | –
15 | CC1=C(SC[C@H](NC(=O)CC[C@H](N)C(=O)O)C(=O)NCC(=O)O)C(=O)c2ccccc2C1=O | 6.06 | –
16 | O=C1C=C(O)C(=O)c2ccccc21 [LAWSONE] | 3.17 | –
17 | O=C1C(Cl)=C(Cl)C(=O)c2ccccc21 [Dichlon] | 6.55 | –
18 | CC1=C(C/C=C(\C)CCC[C@H](C)CCC[C@H](C)CCCC(C)C)C(=O)c2ccccc2C1=O | – | Activity [1]: inactive
19 | CC1(C)OC2=C(C(=O)c3ccccc3C2=O)C(N2CCOCC2)C1O (cis isomer) | 5.96 | –

Row | SMILES | pIC50 [1] | other results
20 | CC1(C)C=CC2=C(O1)C(=O)c1c(O)cccc1C2=O | 6.92 | pIC50 [6]: 4.16
21 | CC1(C)OC2=C(C(=O)c3ccccc3C2=O)C(N2CCOCC2)C1O (trans isomer) | 6.44 | –
22 | O=C1C=CC(=O)C(c2ccccc2)=C1 | – | Activity [1]: inactive
23 | CC1(C)CCC2=C(O1)C(=O)c1ccccc1C2=O [ALPHA-LAPACHONE] | 5.36 | –
24 | COC1=CC(=O)c2ccccc2C1=O [2-Methoxy-1,4-naphthoquinone] | 6.14 | –
25 | CC1(C)C=CC2=C(O1)C(=O)c1cccc(O)c1C2=O | 6.72 | –
26 | CC1(C)C=CC2=C(O1)C(=O)c1ccc(O)cc1C2=O | 5.26 | –
27 | COc1cccc2c1C(=O)C1=C(C=CC(C)(C)O1)C2=O | 5.53 | –
28 | CC1(C)C=CC2=C(O1)C(=O)c1ccccc1C2=O [DEHYDRO-ALPHA-LAPACHONE] | 6.67 | –
29 | CC1(C)OC2=C(C(=O)c3ccccc3C2=O)C(O)C1Br (stereo not given) | 6.29 | –
30 | O=c1ccoc2ccccc12 | – | Activity [1]: inactive
31 | C=CCNC1C2=C(OC(C)(C)C1O)C(=O)c1ccccc1C2=O (trans isomer) | 6.73 | –
32 | COC1C2=C(OC(C)(C)C1O)C(=O)c1ccccc1C2=O (trans isomer) | 5.40 | –
33 | COC(=O)C1(C)C=CC2=C(O1)C(=O)c1ccccc1C2=O (stereo not given) | 6.61 | –
34 | CC1=CC(=O)C=CC1=O | – | Activity [1]: inactive
35 | O=C1C=CC(=O)C=C1 | – | Activity [1]: inactive
36 | CC1(C)OC2=C(C(=O)c3ccccc3C2=O)C(SCc2ccccc2)C1O (trans isomer) | 5.67 | –
37 | O=C1C=Cc2ccccc2C1=O [1,2-NAPHTHOQUINONE] | 5.15 | –
38 | CC1(C)OC2=C(C(=O)c3ccccc3C2=O)C(O)C1O (stereo not given) | 5.82 | –
